Reference: ChEMBL document CHEMBL2331084, “Synthesis and evaluation of oxime derivatives as modulators for amyloid beta-induced mitochondrial dysfunction” (Eur J Med Chem, 2013)

Columns and labels:
HT-22 [1] = assay: Inhibition of mPTP in mouse HT22 cells assessed as reduction in amyloid beta-induced mitochondrial membrane damage at 10 uM incubated for 10 mins prior to amyloid beta-challenge measured every 1 hr for 3 hrs by JC-1 based fluorometric analysis; type: cell-based; set-up: scale not given: the % may be the effect or the level left
In short: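 HT-22 cells, 30,000 per well, seeded a day earlier, loaded with 7.5 μM JC-1 (final) in phenol red-free Opti-MEM for 1 h 15 min at 37 °C, then PBS-washed. Compound solution at 10 μM for 10 min at 37 °C, then amyloid beta 1–42 solution at 10 μM. Red (ex/em 530/580) and green (485/530) fluorescence read hourly for 3 h. Green/red ratio change normalised to vehicle as 100%.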

HT-22 [2] = assay: Inhibition of mPTP in mouse HT22 cells assessed as recovery in amyloid beta-suppressed ATP level at 5 uM incubated for 10 mins prior to amyloid beta-challenge measured for 7 hrs relative to control; type: cell-based; set-up: scale not given: the % may be the effect or the level left
In short: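 HT-22 mouse hippocampal cells, grown in DMEM with 10% FBS at 37 °C and 5% CO2, were seeded the day before. Compound (10 µM solution) added 10 min before amyloid beta 1-42 (10 µM solution), then 7 h at 37 °C. Lysates normalised to equal protein by BCA, and ATP measured with a luciferase kit. % recovery is relative to the amyloid-treated vehicle. Viability is from ATP without amyloid beta.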

[3] = Cytotoxicity against mouse […] cells assessed as cell viability at 5 uM; type: cell-based; conditions: read-out: Activity
[4] = Metabolic stability in human liver microsomes at 1 uM after 30 mins by LC/MS analysis; type: ADME, Microsome; conditions: read-out: Stability
In short: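 Pooled human liver microsomes (0.5 mg/mL protein), compound at 1 μM, 1.2 mM NADPH, 100 mM phosphate pH 7.4, 37 °C with shaking for 30 min, in duplicate. Stopped with ice-cold acetonitrile containing internal standard, centrifuged, supernatant analysed by LC–MS/MS for % remaining.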

[5] = Cmax in Sprague-Dawley rat at 10 mg/kg, po; type: ADME, organism-based; set-up: dose 10 mg/kg, route oral; conditions: in vivo
In short: (§1)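 Male Sprague-Dawley rats dosed 10 mg/kg iv (n = 3) or orally (n = 4). Carotid blood sampled at 0, 1 min (iv only), 5 min, 15 min, 0.5, 1, 2, 4, 6 and 8 h. Plasma analysed by LC-MS/MS after acetonitrile precipitation with internal standard (LLOQ 5 ng/mL). Parameters from non-compartmental analysis. Values are mean ± SD.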

[6] = AUC (0 to infinity) in Sprague-Dawley rat at 10 mg/kg, iv; type: ADME, organism-based; set-up: time infinity, dose 10 mg/kg, route intravenous; conditions: plasma
[7] = Cytotoxicity against mouse […] cells assessed as cell viability at 10 uM after 24 hrs by MTT assay; type: cell-based; conditions: read-out: Activity
HT-22 [8] = assay: Neuroprotective activity against in mouse HT22 cells assessed as inhibition of amyloid beta-induced toxicity at 10 uM incubated for 10 mins prior to amyloid beta-challenge measured after 24 hrs by MTT assay; type: functional
In short: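 HT-22 mouse hippocampal cells (DMEM, 10% FBS), 5000 per well, seeded a day before. Compound solution at 10 μM added 10 min before amyloid beta 1–42 solution at 10 μM, then 24 h at 37 °C. MTT 2 h, then acidified Triton/isopropanol for 1 h at RT, A570. Vehicle subtracted; % inhibition versus Aβ-treated vehicle; viability from wells without Aβ.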

[9] = Terminal half life in Sprague-Dawley rat at 10 mg/kg, iv; type: ADME, organism-based; set-up: dose 10 mg/kg, route intravenous; conditions: in vivo, read-out: beta t1/2; in short: as §1
[10] = Ratio of drug uptake in brain to drug uptake in plasma in Sprague-Dawley rat at 10 mg/kg, po; type: ADME, organism-based; set-up: dose 10 mg/kg, route oral; conditions: read-out: BPR
In short: (§2)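 Male Sprague-Dawley rats given 10 mg/kg iv or orally. Brain-to-plasma concentration ratio taken 2 h after dosing. Concentrations measured by LC-MS/MS.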

[11] = Metabolic stability in rat plasma at 0.5 ug/ml after 2 hrs by LC/MS analysis; type: ADME, cell-free; conditions: read-out: Stability
In short: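 Drug-free rat plasma spiked from acetonitrile stock to 0.5 μg/mL, held at 37 °C with shaking for 0, 15, 30, 60 and 120 min. Quenched with 2 volumes of acetonitrile containing carbamazepine internal standard, centrifuged, supernatant quantified by LC–MS/MS.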

[12] = Ratio of drug uptake in brain to drug uptake in plasma in Sprague-Dawley rat at 10 mg/kg, iv; type: ADME, organism-based; set-up: dose 10 mg/kg, route intravenous; conditions: read-out: BPR; in short: as §2
[13] = AUC (0 to infinity) in Sprague-Dawley rat at 10 mg/kg, po; type: ADME, organism-based; set-up: time infinity, dose 10 mg/kg, route oral; conditions: plasma
[14] = Cmax in Sprague-Dawley rat at 10 mg/kg, iv; type: ADME, organism-based; set-up: dose 10 mg/kg, route intravenous; conditions: in vivo; in short: as §1
[15] = AUClast in Sprague-Dawley rat at 10 mg/kg, po; type: ADME, organism-based; set-up: time 0 - last, dose 10 mg/kg, route oral; conditions: plasma
In short: (§3)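 Male Sprague Dawley rats received 10 mg/kg intravenously (n = 3) or orally (n = 4). Blood was drawn via the carotid artery at 0, 1 min (IV only), 5 and 15 min, and 0.5, 1, 2, 4, 6 and 8 h. Plasma was precipitated with acetonitrile containing internal standard and analysed by LC–MS/MS (LLOQ 5 ng/mL). Parameters came from non-compartmental analysis; AUClast used the trapezoidal rule. Values are mean ± SD.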

[16] = Bioavailability in Sprague-Dawley rat at 10 mg/kg, po; conditions: in vivo
[17] = AUClast in Sprague-Dawley rat at 10 mg/kg, iv; type: ADME, organism-based; set-up: time 0 - last, dose 10 mg/kg, route intravenous; conditions: plasma; in short: as §3
[18] = Tmax in Sprague-Dawley rat at 10 mg/kg, po; type: ADME, organism-based; set-up: dose 10 mg/kg, route oral; conditions: in vivo; in short: as §1
[19] = Apparent volume of distribution at steady state in Sprague-Dawley rat at 10 mg/kg, iv; type: ADME, organism-based; set-up: dose 10 mg/kg, route intravenous; conditions: in vivo, read-out: Vdss(app); in short: as §1
[20] = Terminal half life in Sprague-Dawley rat at 10 mg/kg, po; type: ADME, organism-based; set-up: dose 10 mg/kg, route oral; conditions: in vivo, read-out: beta t1/2; in short: as §1
[21] = Clearance in Sprague-Dawley rat at 10 mg/kg, iv; type: ADME, organism-based; set-up: dose 10 mg/kg, route intravenous; conditions: in vivo; in short: as §1
[22] = Clearance in Sprague-Dawley rat at 10 mg/kg, po; type: ADME, organism-based; set-up: dose 10 mg/kg, route oral; conditions: in vivo; in short: as §1

Structure (SMILES)	Activity (HT-22 [1])	Activity (HT-22 [2])	viability at 5 µM ([3]; HT22 cells)	also measured
CC(C)N1CCC(O/N=C/c2ccccc2OCc2ccc(Cl)c(Cl)c2)C1 (centres undefined)	95%			
Clc1ccc(COc2ccccc2/C=N/OC2CN3CCC2CC3)c(Cl)c1 (centres undefined)	69%			
C(=N\OC1CCN(Cc2ccccc2)C1)/c1ccccc1OCc1ccccc1 (centres undefined)	38%	-137%	99%	
FC(F)(F)c1ccccc1COc1ccccc1/C=N/OC1CN2CCC1CC2 (centres undefined)	91%			
CN1CCC(O/N=C/c2ccccc2OCc2ccc(Cl)cc2Cl)C1 (centres undefined)	18%	-9%	90%	
FC(F)(F)c1cccc(/C=N/OC2CCN(Cc3ccccc3)C2)c1 (centres undefined)	123%			
COc1ccccc1/C=N/OC1CN2CCC1CC2 (centres undefined)	71%			
CN1CCCC(O/N=C/c2ccccc2OCc2ccccc2)C1 (centres undefined)	29%	15%	112%	
CC(C)N1CCC(O/N=C/c2ccccc2OCc2ccc(Cl)cc2Cl)C1 (centres undefined)	61%			
C(=N\OC1CN2CCC1CC2)/c1cccc(Oc2ccccc2)c1 (centres undefined)	138%			
Clc1ccc(COc2ccccc2/C=N/OC2CCN(Cc3ccccc3)C2)cc1Cl (centres undefined)	41%	104%	83%	remaining at 0.5 h, 1 µM [4]: 47.8%; Cmax [5]: 570 ng/mL; AUC(0-inf) [6]: 6280 ng·h/mL; viability at 24 h, 10 µM [7]: 129%; inhibition at 10 µM (HT-22 [8]): 149%; half-life [9]: 2.35 h; Kp [10]: 0.29; remaining at 2 h, 0.5 ug/ml [11]: 111%; Kp [12]: 14.6; AUC(0-inf) [13]: 2390 ng·h/mL; Cmax [14]: 44500 ng/mL; AUC(0-t) [15]: 1960 ng·h/mL; bioavailability [16]: 38.1%; AUC(0-t) [17]: 5890 ng·h/mL; Tmax [18]: 2 h; Vd [19]: 2.87 L/kg; half-life [20]: 2.92 h; clearance [21]: 28.1 mL/min/kg; CL/F [22]: 72.1 mL/min/kg
CN1CCC(O/N=C/c2ccccc2OCc2ccc(Cl)c(Cl)c2)C1 (centres undefined)	57%			
Clc1ccccc1COc1ccccc1/C=N/OC1CN2CCC1CC2 (centres undefined)	88%			
CC(C)N1CCC(O/N=C/c2ccccc2OCc2ccccc2)C1 (centres undefined)	19%	-93%	67%	
CN1CCCC(O/N=C/c2ccccc2OCc2cccc(F)c2)C1 (centres undefined)	32%	9%	136%	
Fc1cccc(COc2ccccc2/C=N/OC2CCN(Cc3ccccc3)C2)c1 (centres undefined)	42%	-201%	74%	
NC(=O)CN1CCCC1=O [PIRACETAM]	40%	127%		viability at 24 h, 10 µM [7]: 132%; inhibition at 10 µM (HT-22 [8]): 29%; viability at 5 µM [3]: 88%
Clc1cccc(COc2ccccc2/C=N/OC2CN3CCC2CC3)c1 (centres undefined)	101%			
C(=N\OC1CN2CCC1CC2)/c1cccc(OCc2ccccc2)c1 (centres undefined)	121%			
CN1CCC(O/N=C/c2ccccc2OCc2cccc(F)c2)C1 (centres undefined)	42%	20%	87%	
Clc1ccc(COc2ccccc2/C=N/OC2CN3CCC2CC3)cc1Cl (centres undefined)	77%			
Fc1ccc(COc2ccccc2/C=N/OC2CN3CCC2CC3)cc1 (centres undefined)	93%			
COc1cccc(/C=N/OC2CN3CCC2CC3)c1 (centres undefined)	86%			
CN1CCCC(O/N=C/c2ccccc2OCc2ccc(Cl)c(Cl)c2)C1 (centres undefined)	62%			
COc1ccccc1/C=N/OC1CCCN(C)C1 (centres undefined)	257%			
